Screening data as filed in PubChem.
Platelet DG rel = modulates dense granule release in human platelets | hit rate 0.22% among 300,000 | human platelet-rich plasma, SFLLRN dense granule ATP release, luminescence | inhibition, %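 (compounds screened at 7.5 µM in platelet-rich plasma)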 | AID 1663;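 active means mean replicate score, as percent of positive control, at or above 50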
C8 TRAIL sens = caspase-8 TRAIL sensitization. inhibition (viability loss, TRAIL sensitization), % at 10 µM. hit rate 1% among 360,000. NB7+C8 cells + TRAIL, ATPlite viability luminescence;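 active means compounds causing at least 50% loss of cell viability in the single-dose screen, relative to plate controls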
PPC-1+TRAIL kill = PPC-1 cancer cell killing with TRAIL present. PPC-1 cells + TRAIL, ATPLite viability luminescence. cell killing (% activity), % at 4 µM or 5 µM. hit rate 0.41% among 220,000. AID 1443;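 active means cell killing above 50% in the first pass at 4 µM, then a duplicate retest at 5 µM averaging 50% or more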;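 further: plate controls were cells with TRAIL plus DMSO for no effect and medium-only wells lacking cells for full effect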
FLuc inh counter = Photinus pyralis luciferase inhibition counter-screen; P08659; inhibition, % at 10 µM; hit rate 1.5% among 200,000; ATPLite firefly luciferase biochemical luminescence, 10 min;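 active means inhibition above about 50% when tested at 10 µM, limit read from the data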
Target sequence (P08659 whole entry, looked up): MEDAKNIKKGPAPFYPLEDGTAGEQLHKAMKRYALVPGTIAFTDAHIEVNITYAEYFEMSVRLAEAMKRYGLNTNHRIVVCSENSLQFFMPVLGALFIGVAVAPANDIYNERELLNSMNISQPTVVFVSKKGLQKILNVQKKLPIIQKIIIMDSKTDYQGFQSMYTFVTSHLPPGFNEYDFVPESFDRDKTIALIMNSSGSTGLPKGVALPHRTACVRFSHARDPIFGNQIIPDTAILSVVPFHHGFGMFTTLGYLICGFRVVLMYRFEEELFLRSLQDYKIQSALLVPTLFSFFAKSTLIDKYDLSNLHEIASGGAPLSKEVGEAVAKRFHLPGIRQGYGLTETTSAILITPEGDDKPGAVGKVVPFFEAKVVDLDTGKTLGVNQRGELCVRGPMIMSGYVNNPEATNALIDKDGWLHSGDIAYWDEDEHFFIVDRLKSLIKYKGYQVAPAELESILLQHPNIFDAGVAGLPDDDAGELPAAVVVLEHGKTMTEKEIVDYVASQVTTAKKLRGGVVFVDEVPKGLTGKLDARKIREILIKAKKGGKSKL
FLuc stim CS = affects firefly luciferase, flagging false hits in luciferase stimulation screens | ATPlite luciferase biochemical, luminescence, 10 min; 0 = ATP-free wells, 1 = DMSO control | activation factor at 10 µM | 200,000 tested, under 10 active | P08659;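 active means luciferase activation factor, scaled between plate controls, of at least 2 with compound at 10 µM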
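Material: Luciferase/luciferin reagent mix | Doses: Test compounds dosed from 2 mM stocks in 100% DMSO | Timing: 10 min incubation after luciferase reagent addition, room temperature | Measured by: Luminescence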
The depositor's hits bear a star; ! = repeats disagree. In the library only some 1.6% were active in any assay of this set; here they are far more common.

How did O=C(NC(c1ccc(Cl)cc1)c1ccccn1)C1CCN(CCOc2ccc(Cl)cc2Cl)CC1 (stereo not drawn) do in these assays?
C8 TRAIL sens: 5

How did O=C(O)c1c(Cl)cccc1Nc1ccccc1 do in these assays?
C8 TRAIL sens: 12

Results for Cc1ccc(Nc2nnc(SCC(=O)Nc3ccccc3[N+](=O)[O-])s2)cc1 ?
Platelet DG rel: -13; C8 TRAIL sens: 9; PPC-1+TRAIL kill: 24; FLuc inh counter: 12; FLuc stim CS: 0.9

How did Cc1ccnc(NC(=O)c2ccc(C(=O)c3ccccc3)cc2)c1 do in these assays?
Platelet DG rel: 20; C8 TRAIL sens: 69*

What do the screens show for `COc1ccccc1NC(=O)COC(=O)c1c[nH]c(=O)[nH]c1=O`?
Platelet DG rel: -10; C8 TRAIL sens: 18; PPC-1+TRAIL kill: 22

How did Nc1nc(-c2ccccc2)nc2sc3c(c12)CCCC3 do in these assays?
Platelet DG rel: -11; C8 TRAIL sens: 76*; PPC-1+TRAIL kill: 55*; FLuc inh counter: 85*; FLuc stim CS: 0.1

What do the screens show for `Cc1ccc(S(=O)(=O)N(C)C[C@@H]2OCc3cn(nn3)CCCC(=O)N([C@H](C)CO)C[C@H]2C)cc1`?
C8 TRAIL sens: -11

What do the screens show for `CC(=O)c1cccc2c1OC(C)C(=O)N2Cc1ccc(Cl)cc1` (stereo not drawn)?
C8 TRAIL sens: 1

Results for COCc1c(C(=O)Nc2nnc(C3CC3)s2)oc2ccccc12 ?
C8 TRAIL sens: 4

What do the screens show for `CCc1ccc(C(=O)COC(=O)c2n[nH]c3ccccc23)cc1`?
Platelet DG rel: 1; C8 TRAIL sens: 3; PPC-1+TRAIL kill: 4; FLuc inh counter: 63*; FLuc stim CS: 0.4

Results for CC(C)c1ccc(N=C2NN=C(c3cccs3)CS2)cc1 ?
Platelet DG rel: 1; C8 TRAIL sens: 19; PPC-1+TRAIL kill: 18; FLuc inh counter: 50*; FLuc stim CS: 0.5

Results for O=C1c2ccccc2C(=O)C1(CO)c1ccc(OC(F)F)cc1 ?
Platelet DG rel: 16; C8 TRAIL sens: 79*

What do the screens show for `Cc1scc(C(=O)N/N=C/c2ccco2)c1C`?
Platelet DG rel: -4; C8 TRAIL sens: 39; PPC-1+TRAIL kill: -2; FLuc inh counter: 54*; FLuc stim CS: 0.5

What do the screens show for `COc1cc(/C=N/NC(=O)c2cccc([N+](=O)[O-])c2)cc(OC)c1O`?
Platelet DG rel: 12; C8 TRAIL sens: -4; PPC-1+TRAIL kill: 6; FLuc inh counter: -2; FLuc stim CS: 1

What do the screens show for `CC1CCc2c(sc(NC(=O)C3=COCCO3)c2C(N)=O)C1` (stereo not drawn)?
C8 TRAIL sens: 55*

Results for CCCCCc1ccc(-c2ccc(/C=C/C(=O)O)cc2)nc1 ?
Platelet DG rel: 16; C8 TRAIL sens: 82*; PPC-1+TRAIL kill: 44; FLuc inh counter: 78*; FLuc stim CS: 0.2

Results for O=C(Nc1ccncc1)c1ccc(-c2ccccc2)cc1 ?
Platelet DG rel: 4; C8 TRAIL sens: 51*; PPC-1+TRAIL kill: 4; FLuc inh counter: 26; FLuc stim CS: 0.7

How did CC(C)n1cnc2cc(NCc3ccco3)ccc21 do in these assays?
Platelet DG rel: 1; C8 TRAIL sens: -4; PPC-1+TRAIL kill: 12; FLuc inh counter: 58*; FLuc stim CS: 0.4

Results for O=c1nc2c(O)cccn2c2c1c(=O)[nH]c1ccccc12 ?
Platelet DG rel: -6; C8 TRAIL sens: -10; PPC-1+TRAIL kill: 17; FLuc inh counter: 0; FLuc stim CS: 1

What do the screens show for `CC(=O)Nc1nc2ccc(NC(=O)c3ccco3)cc2s1`?
Platelet DG rel: 5; C8 TRAIL sens: -10; PPC-1+TRAIL kill: -7; FLuc inh counter: 10; FLuc stim CS: 0.9

How did Cc1ccc(NC(=O)c2nc(S(=O)(=O)Cc3ccccc3C)ncc2Cl)cc1C do in these assays?
Platelet DG rel: 21; C8 TRAIL sens: 58*

How did Fc1ccccc1-c1nc(-c2ccccc2)no1 do in these assays?
Platelet DG rel: 16; C8 TRAIL sens: 6; PPC-1+TRAIL kill: 25; FLuc inh counter: 60*; FLuc stim CS: 0.4

How did O=C(N/N=C/c1ccc2nccnc2c1)c1ccncc1 do in these assays?
Platelet DG rel: -2; C8 TRAIL sens: 24; PPC-1+TRAIL kill: -2

How did CCN1/C(=C/c2ccc3ccccc3[n+]2CCCS(=O)(=O)[O-])C=Cc2cc(C)ccc21 do in these assays?
Platelet DG rel: 8; C8 TRAIL sens: 11

Results for CCCS(=O)(=O)NC(=O)C1(C)CCN(C(=O)/C=C/c2ccccc2)C1 (stereo not drawn) ?
C8 TRAIL sens: 0

How did COc1ccc(S(=O)(=O)N2CCCC(c3cc(C(=O)NCc4cccnc4)no3)C2)cc1 (stereo not drawn) do in these assays?
C8 TRAIL sens: 11

What do the screens show for `CCOC(=O)c1sc2nc3c(SCC(=O)O)cc(C(=O)c4cc(F)ccc4O)cn3c(=O)c2c1C`?
Platelet DG rel: 2; C8 TRAIL sens: 28; PPC-1+TRAIL kill: 11; FLuc inh counter: 51*; FLuc stim CS: 0.5

How did CCCCCCCc1ccc(-c2ccc(O)cc2)nc1 do in these assays?
Platelet DG rel: 5; C8 TRAIL sens: 24; PPC-1+TRAIL kill: -1; FLuc inh counter: 23; FLuc stim CS: 0.8

How did O=C(NC(=S)Nc1ccccn1)c1ccc([N+](=O)[O-])cc1 do in these assays?
Platelet DG rel: -8; C8 TRAIL sens: 47; PPC-1+TRAIL kill: 13; FLuc inh counter: 59*; FLuc stim CS: 0.4

How did CCN(CC)c1ccc(C(=O)NNC(=O)CCNC(=O)c2ccccc2)cc1 do in these assays?
C8 TRAIL sens: 11

What do the screens show for `COC(=O)[C@@]12C[C@@H](CC(=O)NCc3ccc(OC)c(OC)c3)C(=O)N(Cc3cccc4ccccc34)C1=CCC(C)(C)C2`?
C8 TRAIL sens: -2

How did Cc1ccc2nc(-c3ccc(O)c(O)c3)cn2c1 do in these assays?
Platelet DG rel: 10; C8 TRAIL sens: 76*

Results for CC(C)(C)NC(=O)C1C(c2ccc(C(F)(F)F)cc2)=Nc2ccccc2N1C(=O)c1cccc2ccccc12 (stereo not drawn) ?
C8 TRAIL sens: -10

How did Cc1ccc2c(c1C)-c1c(ccc(C)c1C)C(=O)C2=O do in these assays?
C8 TRAIL sens: 58*

How did CCOC1=C2[C@H](c3ccccc3)N(S(=O)(=O)c3ccc(C)cc3)C(C(C)(C)C)[C@H]2C(C#N)(C#N)C(C#N)(C#N)C1 (stereo partly drawn) do in these assays?
C8 TRAIL sens: 4

Results for O=C1c2ccccc2C(=O)c2c1cccc2N1CCCC1 ?
Platelet DG rel: 7; C8 TRAIL sens: 10; PPC-1+TRAIL kill: 22; FLuc inh counter: 5; FLuc stim CS: 0.9

Results for Cc1ccc(NC(=O)C(=O)Nc2ccc(C)cn2)nc1 ?
Platelet DG rel: -2; C8 TRAIL sens: 2; PPC-1+TRAIL kill: -3; FLuc inh counter: 4; FLuc stim CS: 1

Results for COc1ccc(C(=O)Nc2ccccc2C(=O)Nc2ccc(C(=O)O)cc2)cc1 ?
Platelet DG rel: 4; C8 TRAIL sens: 47

What do the screens show for `CN(C)c1ccc(N=Nc2ccccc2C(=O)OCC(=O)N2CCCCCC2)cc1`?
Platelet DG rel: 0; C8 TRAIL sens: 55*; PPC-1+TRAIL kill: 42; FLuc inh counter: 72*; FLuc stim CS: 0.3

How did COc1ccc(-c2nn(-c3ccccc3)cc2/C=N/NC(=O)c2ccc3c(c2)OCO3)cc1 do in these assays?
Platelet DG rel: 5; PPC-1+TRAIL kill: 17; FLuc inh counter: -10; FLuc stim CS: 1.1

What do the screens show for `Cc1c(NC(=O)COC(=O)c2cc(-c3ccc(-c4ccccc4)cc3)nc3ccccc23)c(=O)n(-c2ccccc2)n1C`?
Platelet DG rel: 4; C8 TRAIL sens: 87*; PPC-1+TRAIL kill: 81*; FLuc inh counter: 85*; FLuc stim CS: 0.2
